Measurements published in ChEMBL document CHEMBL1122917, “Vinblastin-23-oyl amino acid derivatives: chemistry, physicochemical data, toxicity, and antitumor activities against P388 and L1210 leukemias” (J Med Chem, 1985).

Key:
Mus musculus [1] = test: Percent increase in life span of DBA2 mice after inoculation with L1210 leukemia intravenously at a dose of 4.5 mg/kg per day; type: functional; settings: route intravenous
Mus musculus [2] = test: Percent increase in life span at dose 1.5 mg/kg/day in 10 mice implanted with P388 leukemia cell line; type: functional
Mus musculus [3] = test: Number of survivors of DBA2 mice on 30th day after inoculation with L1210 leukemia cell line intravenously at a dose of 5.5 mg/kg/day; 0/10; type: functional; settings: route intravenous
Mus musculus [4] = test: Percent increase in life span at dose 1 mg/kg/day in 10 mice implanted with P388 leukemia cell line; type: functional
Mus musculus [5] = test: Number of survivors of DBA2 mice on 60th day after inoculation with L1210 leukemia cell line intraperitoneally at a dose of 2.7 mg/kg/day; 0/10; type: functional; settings: route intraperitoneal
Mus musculus [6] = test: Percent increase in life span at dose 2 mg/kg/day in 7 mice implanted with P388 leukemia cell line for 1,8,15 scheduled days; type: functional
Mus musculus [7] = test: Number of survivors of DBA2 mice on 30th day after inoculation with L1210 leukemia cell line intravenously at a dose of 3 mg/kg/day; 0/11; type: functional; settings: route intravenous
Mus musculus [8] = test: Percent increase in life span of BDF1 mice after inoculation with P388 leukemia intraperitoneally at a dose of 4 mg/kg per day; settings: P388, ip
Mus musculus [9] = test: Number of survivors on 60th day at dose 8 mg/kg/day in 9 mice implanted with P388 leukemia cell line; 0/9; type: functional
Mus musculus [10] = test: Number of survivors on 30th day at dose 7 mg/kg/day in 10 mice implanted with P388 leukemia cell line; 2/10; type: functional
Mus musculus [11] = test: Number of survivors on 30th day at dose 65 mg/kg/day in 10 mice implanted with P388 leukemia cell line; 7/9; type: functional
Mus musculus [12] = test: Percent increase in life span at dose 40 mg/kg/day in 10 mice implanted with P388 leukemia cell line; type: functional
Method in brief: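 Female DBA2 mice inoculated iv on day 0 with 10^4 P388 cells; single iv treatment on day 1 with drug as sulfate salt in physiological saline. Survival followed; %ILS from all deaths and survivors as (T/C × 100) − 100, maximal MST 30 days; survivors counted on days 30 and 60. Most experiments confirmed three times.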

Mus musculus [13] = test: Number of survivors of DBA2 mice on 60th day after inoculation with L1210 leukemia cell line intravenously at a dose of 55 mg/kg/day; 0/10; type: functional; settings: route intravenous

For `CC[C@]1(O)C[C@H]2CN(CCc3c([nH]c4ccccc34)[C@@](C(=O)OC)(c3cc4c(cc3OC)N(C=O)[C@H]3[C@@](O)(C(=O)OC)[C@H](OC(C)=O)[C@]5(CC)C=CCN6CC[C@]43[C@@H]65)C2)C1` [VINCRISTINE], which ILS at 4.5 mg/kg/day (Mus musculus [1]) is on record?
Its ILS at 4.5 mg/kg/day is 20%.

What about the ILS at 1.5 mg/kg/day (Mus musculus [2]) of the same molecule?
The ILS at 1.5 mg/kg/day was 20.8%.

What about the Survivors (Mus musculus [3]) of the same molecule?
The Survivors was 0.

And the ILS at 1 mg/kg/day (Mus musculus [4])?
The ILS at 1 mg/kg/day was 16%.

And the Survivors (Mus musculus [5])?
The Survivors was 0.

Which ILS at 2 mg/kg/day (Mus musculus [6]) does the source give for `CC[C@]1(O)C[C@@H]2CN(CCc3c([nH]c4ccccc34)[C@@](C(=O)OC)(c3cc4c(cc3OC)N(C)[C@H]3[C@@](O)(C(N)=O)[C@H](O)[C@]5(CC)C=CCN6CC[C@]43[C@@H]65)C2)C1` [VINDESINE] here?
Its ILS at 2 mg/kg/day is 31%.

And the Survivors (Mus musculus [7])?
Its Survivors is 0.

With `CC[C@]1(O)C[C@@H]2CN(CCc3c([nH]c4ccccc34)[C@@](C(=O)OC)(c3cc4c(cc3OC)N(C)[C@H]3[C@@](O)(C(=O)OC)[C@H](OC(C)=O)[C@]5(CC)C=CCN6CC[C@]43[C@@H]65)C2)C1` [VINBLASTINE] as the molecule, how does the ILS at 4 mg/kg/day (Mus musculus [8]) read?
Its ILS at 4 mg/kg/day is 0%.

What about the Survivors (Mus musculus [9]) of the same molecule?
Its Survivors is 0.

`CCOC(=O)[C@@H](NC(=O)[C@@]1(O)[C@H](O)[C@]2(CC)C=CCN3CC[C@@]4(c5cc([C@@]6(C(=O)OC)C[C@H]7C[N@](CCc8c6[nH]c6ccccc86)C[C@](O)(CC)C7)c(OC)cc5N(C)[C@@]14C)[C@@H]32)[C@@H](C)CC` was tested. Which Survivors (Mus musculus [10]) did it give?
Its Survivors is 2.

`CCOC(=O)[C@H](Cc1c[nH]c2ccccc12)NC(=O)[C@@]1(O)[C@H](O)[C@]2(CC)C=CCN3CC[C@@]4(c5cc([C@@]6(C(=O)OC)C[C@H]7C[N@](CCc8c6[nH]c6ccccc86)C[C@](O)(CC)C7)c(OC)cc5N(C)[C@@]14C)[C@@H]32` was tested. Which Survivors (Mus musculus [11]) did it give?
The Survivors was 7.

What about the ILS at 40 mg/kg/day (Mus musculus [12]) of the same molecule?
The ILS at 40 mg/kg/day was 58.8%.

What about the Survivors (Mus musculus [13]) of the same molecule?
Its Survivors is 0.
